According to ChEMBL document CHEMBL2346503, “Synthesis and evaluation of novel (18)F-labeled spirocyclic piperidine derivatives as σ1 receptor ligands for positron emission tomography imaging” (J Med Chem, 2013):

Columns and labels:
Midbrain = experiment: Biodistribution in Sprague-Dawley rat midbrain at 23 MBq, iv after 60 mins by microPET imaging/CT study in presence of haloperidol; type: ADME, organism-based; conditions: in vivo, 1 h
How it was run: (§1)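 Sprague-Dawley rats under isoflurane (1.5–2.5%) in oxygen received 23 MBq radiotracer (0.2 mL saline) via tail vein. Blocking animals were pre-injected with haloperidol (0.2 mL, 1 mg/kg) 5 min before the tracer. MicroPET emission was acquired for 30 min starting 60 min post-injection, followed by a 5 min CT scan; images were summed over 60–90 min.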

Cerebellum [1] = experiment: Biodistribution in Sprague-Dawley rat cerebellum at 23 MBq, iv after 60 mins by microPET imaging/CT study in presence of haloperidol; type: ADME, organism-based; conditions: in vivo, 1 h; how it was run: as §1
Nucleic Acid [2] = experiment: Ratio of drug uptake in Sprague-Dawley rat thalamus to cerebellum at 12.2 MBq, iv after 60 mins by autoradiography; type: ADME, organism-based; conditions: in vivo, 1 h
[3] = Chemical stability of the compound at room temperature up to 4 hrs; type: physicochemical
How it was run: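 Radiotracer (3.7 MBq in 100 μL water) was added to 1 mL of 80% ethanol or 0.9% NaCl and held at room temperature for 4 h. Radiochemical purity was checked by HPLC at 1, 2 and 4 h.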

Liver = experiment: Metabolic stability in ICR mouse liver assessed as retention time at 18.5 MBq, iv by HPLC analysis; type: ADME, organism-based; conditions: in vivo
How it was run: (§2)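 Male ICR mice given radiotracer iv (18.5 MBq, 0.2 mL), killed at 30 min. Brain and liver were homogenized in ice-cold PBS (0.01 M, pH 7.4) and extracted with ice-cold MeCN. Supernatants were filtered, concentrated and analysed by radio-HPLC on a C18 column, acetonitrile/water with 0.1% TFA (45:55), 1 mL/min.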

Brain [4] = experiment: Biodistribution in ICR mouse brain assessed as reduction in radiotracer uptake at 370 kBq, iv after 60 minutes by gamma-counting analysis in presence of tamoxifen; type: ADME, organism-based; conditions: in vivo, 1 h
How it was run: (§3)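 Male ICR mice got saline or a blocker (haloperidol, (S)-(−)-raclopride, fluvoxamine or tamoxifen; 0.1 mL, 2.2 μmol/kg) via tail vein 5 min before 370 kBq tracer iv. Brain was γ-counted at 60 min and compared with saline controls by two-tailed Student's t test, p ≤ 0.05.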

Cerebellum [5] = experiment: Biodistribution in Sprague-Dawley rat cerebellum at 23 MBq, iv after 60 mins by microPET imaging/CT study; type: ADME, organism-based; conditions: in vivo, 1 h; how it was run: as §1
Kidney = experiment: Biodistribution in ICR mouse kidney assessed as reduction in radiotracer uptake at 370 kBq, iv after 60 minutes by gamma-counting analysis in presence of SA4503 relative to control; type: ADME, organism-based; design: scale not given: the % may be the effect or the level left; conditions: in vivo, 1 h
How it was run: (§4)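 Male ICR mice got saline or SA4503 (0.1 mL; 2, 5, 10 or 2.2 μmol/kg) via tail vein 5 min before 370 kBq tracer (0.1 mL) iv. They were decapitated at 60 min and tissues γ-counted. Percent change was taken against saline controls, with two-tailed Student's t test, p ≤ 0.05.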

Heart = experiment: Biodistribution in ICR mouse heart assessed as reduction in radiotracer uptake at 370 kBq, iv after 60 minutes by gamma-counting analysis in presence of SA4503 relative to control; type: ADME, organism-based; design: scale not given: the % may be the effect or the level left; conditions: in vivo, 1 h; how it was run: as §4
Brain [6] = experiment: Biodistribution in ICR mouse brain assessed as reduction in radiotracer uptake at 370 kBq, iv after 60 minutes by gamma-counting analysis in presence of haloperidol; type: ADME, organism-based; conditions: in vivo, 1 h; how it was run: as §3
Thalamus [7] = experiment: Biodistribution in Sprague-Dawley rat thalamus at 23 MBq, iv after 60 mins by microPET imaging/CT study; type: ADME, organism-based; conditions: in vivo, 1 h; how it was run: as §1
[8] = Drug uptake in Sprague-Dawley rat lateral ventricle at 12.2 MBq, iv after 60 mins by autoradiography; type: ADME, organism-based; conditions: in vivo, 1 h
How it was run: (§5)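 [¹⁸F]-labelled tracer (0.2 mL, 12.2 MBq) given intravenously to conscious Sprague-Dawley rats (n = 3). Each rat was killed by cervical dislocation 60 min after injection. The brain was removed and frozen in liquid nitrogen, and 20 μm coronal sections were cut on a cryostat for ex vivo autoradiography of regional radioactivity.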

Thalamus [9] = experiment: Biodistribution in Sprague-Dawley rat thalamus at 23 MBq, iv after 60 mins by microPET imaging/CT study in presence of haloperidol; type: ADME, organism-based; conditions: in vivo, 1 h; how it was run: as §1
Cortex [10] = experiment: Biodistribution in Sprague-Dawley rat cortex at 23 MBq, iv after 60 mins by microPET imaging/CT study; type: ADME, organism-based; conditions: in vivo, 1 h; how it was run: as §1
Cortex [11] = experiment: Drug uptake in Sprague-Dawley rat temporal cortex auditory area at 12.2 MBq, iv after 60 mins by autoradiography; type: ADME, organism-based; conditions: in vivo, 1 h; how it was run: as §5
Nucleic Acid [12] = experiment: Ratio of drug uptake in Sprague-Dawley rat temporal cortex auditory area to cerebellum at 12.2 MBq, iv after 60 mins by autoradiography; type: ADME, organism-based; conditions: in vivo, 1 h
Rattus norvegicus [13] = experiment: Biodistribution in Sprague-Dawley rat internal capsule at 23 MBq, iv after 60 mins by microPET imaging/CT study; type: ADME, organism-based; conditions: in vivo, 1 h; how it was run: as §1
Rattus norvegicus [14] = experiment: Biodistribution in Sprague-Dawley rat pontine reticular nucleus at 23 MBq, iv after 60 mins by microPET imaging/CT study in presence of haloperidol; type: ADME, organism-based; conditions: in vivo, 1 h; how it was run: as §1
Brain [15] = experiment: Metabolic stability in ICR mouse brain at 18.5 MBq, iv after 30 mins by HPLC analysis; type: ADME, organism-based; conditions: in vivo, 0.5 h; how it was run: as §2
Brain [16] = experiment: Biodistribution in ICR mouse brain assessed as reduction in radiotracer uptake at 370 kBq, iv after 60 minutes by gamma-counting analysis in presence of SA4503 relative to control; type: ADME, organism-based; design: scale not given: the % may be the effect or the level left; conditions: in vivo, 1 h; how it was run: as §4
Hypothalamus [17] = experiment: Drug uptake in Sprague-Dawley rat hypothalamus at 12.2 MBq, iv after 60 mins by autoradiography; type: ADME, organism-based; conditions: in vivo, 1 h; how it was run: as §5
Hypothalamus [18] = experiment: Biodistribution in Sprague-Dawley rat hypothalamus at 23 MBq, iv after 60 mins by microPET imaging/CT study in presence of haloperidol; type: ADME, organism-based; conditions: in vivo, 1 h; how it was run: as §1
[19] = Metabolic stability in ICR mouse liver at 18.5 MBq, iv after 30 mins by HPLC analysis; type: ADME, organism-based; conditions: read-out: Stability; how it was run: as §2
Cortex [20] = experiment: Biodistribution in Sprague-Dawley rat cortex at 23 MBq, iv after 60 mins by microPET imaging/CT study in presence of haloperidol; type: ADME, organism-based; conditions: in vivo, 1 h; how it was run: as §1
Lung = experiment: Biodistribution in ICR mouse lung assessed as reduction in radiotracer uptake at 370 kBq, iv after 60 minutes by gamma-counting analysis in presence of SA4503 relative to control; type: ADME, organism-based; design: scale not given: the % may be the effect or the level left; conditions: in vivo, 1 h; how it was run: as §4
[21] = Drug uptake in Sprague-Dawley rat paramedian lobule at 12.2 MBq, iv after 60 mins by autoradiography; type: ADME, organism-based; conditions: in vivo, 1 h; how it was run: as §5
Nucleic Acid [22] = experiment: Ratio of drug uptake in Sprague-Dawley rat hippocampus to cerebellum at 12.2 MBq, iv after 60 mins by autoradiography; type: ADME, organism-based; conditions: in vivo, 1 h
Thalamus [23] = experiment: Drug uptake in Sprague-Dawley rat thalamus at 12.2 MBq, iv after 60 mins by autoradiography; type: ADME, organism-based; conditions: in vivo, 1 h; how it was run: as §5
[24] = Stability of the compound in mouse plasma at 37 degC up to 4 hrs; type: ADME, cell-free
How it was run: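 The radiotracer (3.7 MBq in 100 μL water) was added to 1 mL of freshly prepared murine plasma and incubated at 37 °C for 4 h. Radiochemical purity was assayed by HPLC at 1, 2 and 4 h.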

[18F]CCOc1ccc(CN2CCC3(CC2)OCc2ccccc23)cc1
Drug uptake (Midbrain): Active | Drug uptake (Cerebellum [1]): Active | Ratio (Nucleic Acid [2]): 1.38 | Stability [3]: Stable | Retention_time (Liver): 7.72 min | Drug uptake (Brain [4]): Active | Drug uptake (Cerebellum [5]): Active | Activity (Kidney): 57% | Activity (Heart): 60% | Drug uptake (Brain [6]): Active | Drug uptake (Thalamus [7]): Active | Drug uptake [8]: Active | Drug uptake (Thalamus [9]): Active | Drug uptake (Cortex [10]): Active | Drug uptake (Cortex [11]): Active | Ratio (Nucleic Acid [12]): 1.9 | Drug uptake (Rattus norvegicus [13]): Active | Drug uptake (Rattus norvegicus [14]): Active | Stability (Brain [15]): Stable | Activity (Brain [16]): 46% | Drug uptake (Hypothalamus [17]): Active | Drug uptake (Hypothalamus [18]): Active | remaining at 0.5 h [19]: 40.3% | Drug uptake (Cortex [20]): Active | Activity (Lung): 71% | Drug uptake [21]: Active | Ratio (Nucleic Acid [22]): 1.22 | Drug uptake (Thalamus [23]): Active | Stability [24]: Stable
